Measurements reported in publication PMC8945396 (ACS Nano, 2022).

What was measured:
[1] = system: soybean leaf epidermal and palisade mesophyll cells; test: Translocation of TAMRA-labeled CPPs after spraying; type: in vivo, Glycine max; conditions: cv. Enrei; 30, 90, 150 min post spraying; CLSM, 6 ROIs
[2] = system: transgenic tomato leaf cells overexpressing GFP; test: Transfection of Cy3-labeled pBI221/CPP complexes after spraying; type: in vivo, Solanum lycopersicum; conditions: as Cy3-labeled pBI221/CPP complex, N/P ratio = 2.0; 2 h post spraying; n = 15 ROIs
[3] = system: Arabidopsis thaliana leaf upper epidermal and palisade mesophyll cells; test: Cell penetration and translocation of TAMRA-labeled CPPs after spraying; type: in vivo; conditions: 0.1 μg/mL sprayed; 30, 90, 150 min post spraying; CLSM, n = 8 ROIs
[4] = system: epidermal cells of tomato leaves; test: Translocation of TAMRA-labeled CPPs after spraying; type: in vivo, Solanum lycopersicum; conditions: compared among BP100, dR9, KH9, KAibA; 30, 90, 150 min; 10 ROIs
Procedure, shortened: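 Tomato (cv. Micro-Tom) grown in soil with vermiculite at 25 °C, 16/8 h light/dark, 80 μmol photons m–2 s–1, 50% RH for 5–8 weeks; plants with 5–6 expanded leaves. Leaves were water-washed and dried 3–4 h, then sprayed with TAMRA-labeled peptides and lidded. Before imaging, leaves were rinsed 5 × 1 mL water. TAMRA fluorescence intensity was read by confocal microscopy, ex/em 555/580 nm.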

Substance: (Lys(Aib)Ala)5 [TAMRA-labeled KAibA]
- translocation efficiency into the palisade mesophyll of soybean leaves [1]: higher translocation efficiency into the palisade mesophyll than the other CPPs

Substance: KHKHKHKHKHKHKHKHKHKKLFKKILKYL [KH9-BP100]
- transfection efficiency of plasmid DNA molecules after spraying [2]: higher transfection efficiency

Substance: d-(RRRRRRRRR) [TAMRA-labeled dR9]
- penetration efficiency into the palisade mesophyll [3]: higher penetration efficiency into the palisade mesophyll than the other CPPs
- translocation efficiency in epidermal cells of tomato leaves [4]: greatest translocation efficiency
